Reference: ChEMBL document CHEMBL4665656, “Toxicity, bioactivity, release of HS in vivo and pharmaco-kinetics of HS-donors with thiophosphamide structure” (Eur J Med Chem, 2019)
Calls of active or inactive are those of the source. The rule behind the calls is not given here.

Legend:
[1] = Solubility of compound in water; assay type: physicochemical; conditions: buffer
[2] = Kinetic Solubility of compound; assay type: physicochemical
[3] = Retention time of compound in PBS by LC-MS analysis; assay type: physicochemical; conditions: buffer
In short: (§1)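 Compound incubated in PBS pH 7.4 or in serum, sampled every 12 h over 36 h, and analysed by LC-MS for parent and product peaks.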

[4] = Retention time of compound in serum by LC-MS analysis; assay type: physicochemical, cell-free; in short: as §1
[5] = Induction of H2S generation assessed as Cmax Induction of H2S generation assessed as Cmax at 150 uM incubated at 37 degC and pH 8 by fluorescence spectrophotometry; assay type: functional
In short: (§2)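 Donor at 150 µM final, mixed with 200 µM sulfonyl-azide fluorescent probe in buffer/acetonitrile (1:9) at set pH. Cuvette held in a water bath at 22 °C or 37 °C, with fluorescence read three times at intervals. H2S was quantified from a Na2S standard curve (0–200 µM, probe 200 µM).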

[6] = Induction of H2S generation assessed as Cmax at 150 uM incubated at 37 degC and pH 1.2 by fluorescence spectrophotometry; assay type: functional; in short: as §2
[7] = Induction of H2S generation assessed as Cmax at 150 uM incubated at 22 degC and pH 7.4 by fluorescence spectrophotometry; assay type: functional; in short: as §2
[8] = Induction of H2S generation assessed as Cmax at 150 uM incubated at 22 degC and pH 5 by fluorescence spectrophotometry; assay type: functional; in short: as §2
[9] = Drug metabolism in Wistar rat heart homogenate assessed as metabolite formation incubated for 36 hrs by LC-MS; assay type: ADME, tissue-based; conditions: tissue homogenate
[10] = Drug metabolism in Wistar rat kidney homogenate assessed as metabolite formation incubated for 36 hrs by LC-MS; assay type: ADME, tissue-based; conditions: tissue homogenate
[11] = test system: HeLa; test: Cytotoxicity in human HeLa cells assessed as growth inhibition incubated for 24 hrs by MTT assay; assay type: functional, cell-based
In short: (§3)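 Cells were grown in RPMI 1640 with 10% FBS at 37 °C and 10% CO2, seeded at 6×10^3 cells/well. Exposure was 24 h, with viability by MTT, in triplicate cultures. IC50 was reported as mean ± SD.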

[12] = test system: A549; test: Cytotoxicity in human A549 cells assessed as growth inhibition incubated for 24 hrs by MTT assay; assay type: functional, cell-based; conditions: A549, 24 h; in short: as §3
[13] = Toxicity in zebrafish embryos assessed as embryo malformation rate at 1 to 20 uM measured after 96 hpf relative to control; set-up: species or system Danio rerio; conditions: in vivo
[14] = Acute toxicity in juvenile zebrafish assessed as decrease in locomotor activity measured as swimming distance at 10 uM measured at 144 hpf; set-up: species or system Danio rerio; conditions: in vivo, dose […]
In short: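 Wild-type AB zebrafish bred at 28 °C on a 14 h/10 h light cycle; normally developing embryos were selected at 4 hpf. Total swimming distance of juveniles was recorded over 5 min under visible light. DMF (1:1000) was the vehicle control, n = 100, three independent experiments, mean ± SD.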

[15] = test system: H9c2; test: Cardioprotective activity against H2O2- induced toxicity in rat H9c2 cells assessed as increase in survival rate at 50 uM incubated for 8 hrs co-treated with 50 uM H2O2 measured after 24 hrs by MTT assay relative to control; assay type: functional
In short: (§4)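 H9c2 cardiomyocytes injured with H2O2 (50, 200 or 400 µM) for 8 h together with compound (10–100 µM). Survival rate measured against the H2O2 model group. Six independent experiments, mean ± sd.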

[16] = test system: H9c2; test: Cardioprotective activity against H2O2- induced toxicity in rat H9c2 cells assessed as increase in survival rate at 50 uM incubated for 8 hrs co-treated with 200 uM H2O2 measured after 24 hrs by MTT assay relative to control; assay type: functional; in short: as §4
[17] = test system: H9c2; test: Cardioprotective activity against H2O2- induced toxicity in rat H9c2 cells assessed as increase in survival rate at 50 uM incubated for 8 hrs co-treated with 400 uM H2O2 measured after 24 hrs by MTT assay relative to control; assay type: functional; in short: as §4
[18] = Induction of H2S generation assessed as half life at 150 uM incubated at 22 degC and pH 5 by fluorescence spectrophotometry; assay type: functional; in short: as §2
[19] = Induction of H2S generation assessed as half life at 150 uM incubated at 37 degC and pH 1.2 by fluorescence spectrophotometry; assay type: functional; in short: as §2
[20] = Induction of H2S generation assessed as half life at 150 uM incubated at 37 degC and pH 8 by fluorescence spectrophotometry; assay type: functional; in short: as §2
[21] = test system: RAW264.7; test: Anti-inflammatory activity in mouse RAW264.7 cells assessed as inhibition of LPS-induced NO production at 100 uM preincubated for 4 hr followed by LPS addition and measured after 24 hrs relative to control; assay type: functional
In short: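 RAW264.7 cells exposed to LPS 1 µg/mL with compound (20 and 100 µM) for 24 h. Nitrite in medium measured by Griess reagent, […], against a sodium nitrite standard curve (0–100 µM). Four parallel groups, mean ± SD.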

[22] = test system: RAW264.7; test: Anti-inflammatory activity in mouse RAW264.7 cells assessed as inhibition of LPS-induced IL-10 production at 20 uM preincubated for 4 hr followed by LPS addition and measured after 24 hrs; assay type: functional, cell-based
In short: (§5)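 RAW264.7 cells given LPS 1 µg/mL with compound for 24 h, then lysed in RIPA and centrifuged. Protein was set to 0.1 mg/mL by BCA and mouse cytokine levels measured by sandwich ELISA kit. Four parallel groups, mean ± SD.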

[23] = test system: RAW264.7; test: Anti-inflammatory activity in mouse RAW264.7 cells assessed as inhibition of LPS-induced TNFalpha production at 20 uM preincubated for 4 hr followed by LPS addition and measured after 24 hrs relative to control; assay type: functional, cell-based; in short: as §5
[24] = test system: H9c2; test: Cardioprotective activity against H2O2- induced toxicity in rat H9c2 cells assessed as decrease in MDA level at 10 to 100 uM pretreated with H202 for 8 hrs followed by compound addition measured after 24 hrs; assay type: functional, cell-based; conditions: dose microM 10-100, time 8.0 hrs
[25] = test system: H9c2; test: Cytoprotective activity against H2O2-induced toxicity in rat H9c2 cells assessed as increase in SOD level at 10 to 100 uM pretreated with H202 for 8 hrs followed by compound addition measured after 24 hrs; assay type: functional, cell-based; conditions: dose microM 10-100, time 8.0 hrs
[26] = Toxicity in zebrafish embryos assessed as embryo malformation rate at 20 uM measured after 96 hpf relative to control; set-up: species or system Danio rerio; conditions: in vivo

SMILES	Retention_time [4] [min]	Cmax [5] [µM]	Cmax [6] [µM]	Cmax [7] [µM]	Cmax [8] [µM]	IC50 [11] [µM]	IC50 [12] [µM]	Activity [14] [mm]	Activity [15] [%]	Activity [16] [%]	T1/2 [18] [min]	T1/2 [19] [min]	T1/2 [20] [min]	also measured
S=P1(c2ccccc2)NCCCO1 (centres undefined)	9.647	35.1	34.8	25.1	24.9	826	886	257	17.1	13.9	34.1	35.4	34.9	solubility [1]: Insoluble; Kinetic_solubility [2]: Soluble; Retention_time [3]: 9.649 min; Drug metabolism [9]: Metabolite_Detected; Drug metabolism [10]: Metabolite_Detected; Activity [13]: 2%; Activity [17]: 5.1%
O=C([O-])[C@H](Cc1cc2ccccc2[nH]1)NP([O-])(=S)c1ccccc1.[Li+].[Li+] (some centres undefined)	8.06	124	124	117	117	712	433	216	25.5	30.1	3.53	1.51	7.85	inhibition at 100 µM [21]: 50%; Activity [22]: Active; Activity [23]: Active; Activity [24]: Active; Activity [25]: Active; Activity [26]: 5%
